The M2OR odorant receptor database
Positions count from the first letter of the chain named.

Tests used:
Conditions in all cases: stereoisomer not certain
OR2A7 (Homo sapiens) = molecular target: T1, OR2A7 (Homo sapiens) (UniProt Q96R45)
T1 sequence (whole entry): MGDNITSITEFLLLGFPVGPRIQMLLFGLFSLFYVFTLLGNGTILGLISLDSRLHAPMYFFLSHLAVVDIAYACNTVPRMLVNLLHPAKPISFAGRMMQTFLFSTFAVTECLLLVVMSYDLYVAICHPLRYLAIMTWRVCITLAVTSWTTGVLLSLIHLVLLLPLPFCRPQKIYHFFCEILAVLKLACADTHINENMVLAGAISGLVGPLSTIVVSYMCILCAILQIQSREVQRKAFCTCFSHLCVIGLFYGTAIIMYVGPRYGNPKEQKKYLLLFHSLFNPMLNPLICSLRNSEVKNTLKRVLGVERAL
Summary of the method: (§1)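 Whether a receptor–molecule pair is responsive (active) rests on the original authors' judgment that its measured signal was statistically different from baseline. Pairs without that judgment are non-responsive (inactive). Sources used varied assay methods, commonly transient luciferase assays in mammalian cell lines.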

OR2A1 T73A R74C S168C = tested on: T2, OR2A1 T73A R74C S168C
T2 sequence (whole entry): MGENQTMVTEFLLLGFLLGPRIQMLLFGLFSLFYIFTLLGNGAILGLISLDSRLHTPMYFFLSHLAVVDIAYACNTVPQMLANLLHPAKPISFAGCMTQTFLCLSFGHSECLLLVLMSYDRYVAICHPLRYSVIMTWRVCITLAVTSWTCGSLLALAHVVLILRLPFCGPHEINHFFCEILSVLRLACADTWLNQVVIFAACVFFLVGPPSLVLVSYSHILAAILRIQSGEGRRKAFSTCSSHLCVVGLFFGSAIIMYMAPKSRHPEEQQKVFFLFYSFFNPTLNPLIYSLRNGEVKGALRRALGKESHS
Summary of the method: as §1

OR2A12 (Homo sapiens) = molecular target: T3, OR2A12 (Homo sapiens) (UniProt Q8NGT7)
T3 sequence (whole entry): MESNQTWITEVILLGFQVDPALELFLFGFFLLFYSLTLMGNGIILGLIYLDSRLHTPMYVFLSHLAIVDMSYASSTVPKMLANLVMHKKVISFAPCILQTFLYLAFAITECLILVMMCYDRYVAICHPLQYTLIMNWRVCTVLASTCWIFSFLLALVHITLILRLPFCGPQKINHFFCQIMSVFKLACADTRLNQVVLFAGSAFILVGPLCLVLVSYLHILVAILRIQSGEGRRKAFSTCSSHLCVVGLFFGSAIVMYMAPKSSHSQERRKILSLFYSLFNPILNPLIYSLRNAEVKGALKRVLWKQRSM
Summary of the method: as §1

OR2A14 (Homo sapiens) = molecular target: T4, OR2A14 (Homo sapiens) (UniProt Q96R47)
T4 sequence (whole entry): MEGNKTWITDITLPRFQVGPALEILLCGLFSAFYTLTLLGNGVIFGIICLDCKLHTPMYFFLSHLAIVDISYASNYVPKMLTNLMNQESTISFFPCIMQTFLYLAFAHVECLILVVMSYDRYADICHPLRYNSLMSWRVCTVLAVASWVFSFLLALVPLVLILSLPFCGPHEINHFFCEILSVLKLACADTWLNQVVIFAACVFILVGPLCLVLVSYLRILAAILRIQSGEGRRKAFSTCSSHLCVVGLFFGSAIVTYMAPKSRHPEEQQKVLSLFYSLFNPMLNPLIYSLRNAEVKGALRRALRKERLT
Summary of the method: as §1

OR2A2 (Homo sapiens) = molecular target: T5, OR2A2 (Homo sapiens) (UniProt Q6IF42)
T5 sequence (whole entry): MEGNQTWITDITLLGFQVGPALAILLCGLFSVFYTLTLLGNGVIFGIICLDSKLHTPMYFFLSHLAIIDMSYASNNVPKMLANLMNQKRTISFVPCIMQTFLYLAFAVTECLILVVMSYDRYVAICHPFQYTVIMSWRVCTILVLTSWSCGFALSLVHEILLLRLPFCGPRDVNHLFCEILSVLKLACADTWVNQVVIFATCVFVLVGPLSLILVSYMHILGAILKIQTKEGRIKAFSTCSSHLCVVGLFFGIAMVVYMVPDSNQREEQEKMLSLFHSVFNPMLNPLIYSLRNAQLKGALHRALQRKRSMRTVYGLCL
Summary of the method: as §1

OR2A25 (Homo sapiens) = molecular target: T6, OR2A25 (Homo sapiens) (UniProt A4D2G3)
T6 sequence (whole entry): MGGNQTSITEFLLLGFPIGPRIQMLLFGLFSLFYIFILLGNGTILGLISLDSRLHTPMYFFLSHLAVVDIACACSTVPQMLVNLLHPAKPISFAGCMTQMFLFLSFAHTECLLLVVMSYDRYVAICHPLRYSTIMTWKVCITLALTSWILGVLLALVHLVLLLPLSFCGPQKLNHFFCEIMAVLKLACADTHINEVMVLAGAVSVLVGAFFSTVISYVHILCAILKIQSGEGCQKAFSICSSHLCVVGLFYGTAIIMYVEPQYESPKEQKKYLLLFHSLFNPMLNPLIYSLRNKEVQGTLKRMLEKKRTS
Summary of the method: as §1

OR2A2 = tested on: T7, OR2A2
T7 sequence (whole entry): T5 sequence (whole entry) with F280L
Summary of the method: as §1

OR2A4 (Homo sapiens) = molecular target: T8, OR2A4 (Homo sapiens) (UniProt O95047)
T8 sequence (whole entry): T1 sequence (whole entry) with T9R, C238R, F250V
Summary of the method: as §1

OR2A5 (Homo sapiens) = molecular target: T9, OR2A5 (Homo sapiens) (UniProt Q96R48)
T9 sequence (whole entry): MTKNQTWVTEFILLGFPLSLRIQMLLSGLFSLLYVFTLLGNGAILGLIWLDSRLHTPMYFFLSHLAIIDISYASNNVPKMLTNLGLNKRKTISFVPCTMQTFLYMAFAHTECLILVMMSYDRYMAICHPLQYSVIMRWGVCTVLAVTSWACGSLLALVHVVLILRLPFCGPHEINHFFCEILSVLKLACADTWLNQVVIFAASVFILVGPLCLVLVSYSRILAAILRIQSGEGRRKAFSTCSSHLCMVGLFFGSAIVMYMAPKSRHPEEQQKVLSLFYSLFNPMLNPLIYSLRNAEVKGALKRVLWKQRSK
Summary of the method: as §1

OR2A5 I126V A202S A255T = tested on: T10, OR2A5 I126V A202S A255T
T10 sequence (whole entry): T9 sequence (whole entry) with I126V, A202S, A255T
Summary of the method: as §1

OR2A7 = tested on: T11, OR2A7
T11 sequence (whole entry): T1 sequence (whole entry) with T9R
Summary of the method: as §1

OR2AE1 (Homo sapiens) = molecular target: T12, OR2AE1 (Homo sapiens) (UniProt Q8NHA4)
T12 sequence (whole entry): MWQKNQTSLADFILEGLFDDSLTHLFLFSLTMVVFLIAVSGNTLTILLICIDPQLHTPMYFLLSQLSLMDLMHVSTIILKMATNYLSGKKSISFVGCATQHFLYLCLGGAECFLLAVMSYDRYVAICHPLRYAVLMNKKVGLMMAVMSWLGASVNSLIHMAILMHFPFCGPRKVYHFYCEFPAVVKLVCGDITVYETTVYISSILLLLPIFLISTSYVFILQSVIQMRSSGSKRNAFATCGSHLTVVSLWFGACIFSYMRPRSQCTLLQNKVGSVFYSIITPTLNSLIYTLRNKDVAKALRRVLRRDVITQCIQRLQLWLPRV
Summary of the method: as §1

OR2AG1 (Homo sapiens) = molecular target: T13, OR2AG1 (Homo sapiens) (UniProt Q9H205)
T13 sequence (whole entry): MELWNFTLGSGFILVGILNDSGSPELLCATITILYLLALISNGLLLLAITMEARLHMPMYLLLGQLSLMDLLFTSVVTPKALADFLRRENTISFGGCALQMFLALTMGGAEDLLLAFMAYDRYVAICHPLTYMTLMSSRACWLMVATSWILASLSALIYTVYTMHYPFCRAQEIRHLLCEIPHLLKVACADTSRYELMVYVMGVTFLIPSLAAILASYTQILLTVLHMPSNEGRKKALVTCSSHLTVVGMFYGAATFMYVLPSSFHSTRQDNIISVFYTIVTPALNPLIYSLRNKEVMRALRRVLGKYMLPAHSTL
Summary of the method: as §1

OR2AG2 (Homo sapiens) = molecular target: T14, OR2AG2 (Homo sapiens) (UniProt A6NM03)
T14 sequence (whole entry): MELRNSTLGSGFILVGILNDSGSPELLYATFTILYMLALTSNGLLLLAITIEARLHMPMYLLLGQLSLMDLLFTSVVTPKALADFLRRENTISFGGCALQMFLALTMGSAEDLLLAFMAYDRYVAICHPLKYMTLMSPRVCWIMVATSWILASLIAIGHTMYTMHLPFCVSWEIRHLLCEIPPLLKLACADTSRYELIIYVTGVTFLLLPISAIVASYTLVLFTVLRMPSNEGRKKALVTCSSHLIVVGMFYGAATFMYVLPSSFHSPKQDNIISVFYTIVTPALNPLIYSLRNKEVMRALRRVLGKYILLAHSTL
Summary of the method: as §1

OR2AK2 (Homo sapiens) = molecular target: T15, OR2AK2 (Homo sapiens) (UniProt Q8NG84)
T15 sequence (whole entry): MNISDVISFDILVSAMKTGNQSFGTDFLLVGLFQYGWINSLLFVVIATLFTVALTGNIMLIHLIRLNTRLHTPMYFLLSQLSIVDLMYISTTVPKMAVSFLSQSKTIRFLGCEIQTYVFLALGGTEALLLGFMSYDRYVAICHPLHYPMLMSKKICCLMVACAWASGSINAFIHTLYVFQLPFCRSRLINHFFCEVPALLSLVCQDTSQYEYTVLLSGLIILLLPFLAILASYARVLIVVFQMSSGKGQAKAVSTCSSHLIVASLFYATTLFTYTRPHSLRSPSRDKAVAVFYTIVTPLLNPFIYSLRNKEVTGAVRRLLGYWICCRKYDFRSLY
Summary of the method: as §1

OR2AP1 (Homo sapiens) = molecular target: T16, OR2AP1 (Homo sapiens) (UniProt Q8NGE2)
T16 sequence (whole entry): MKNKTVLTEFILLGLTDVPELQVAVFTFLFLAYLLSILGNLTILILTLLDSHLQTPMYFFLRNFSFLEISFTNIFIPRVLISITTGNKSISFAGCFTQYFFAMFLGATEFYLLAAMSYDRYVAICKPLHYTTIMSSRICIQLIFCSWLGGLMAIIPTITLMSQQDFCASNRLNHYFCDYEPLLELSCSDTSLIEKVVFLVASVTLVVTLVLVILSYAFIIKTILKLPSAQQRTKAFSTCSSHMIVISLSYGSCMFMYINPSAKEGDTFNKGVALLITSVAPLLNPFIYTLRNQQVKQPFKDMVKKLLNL
Summary of the method: as §1

OR2AT4 (Homo sapiens) = molecular target: T17, OR2AT4 (Homo sapiens) (UniProt A6NND4)
T17 sequence (whole entry): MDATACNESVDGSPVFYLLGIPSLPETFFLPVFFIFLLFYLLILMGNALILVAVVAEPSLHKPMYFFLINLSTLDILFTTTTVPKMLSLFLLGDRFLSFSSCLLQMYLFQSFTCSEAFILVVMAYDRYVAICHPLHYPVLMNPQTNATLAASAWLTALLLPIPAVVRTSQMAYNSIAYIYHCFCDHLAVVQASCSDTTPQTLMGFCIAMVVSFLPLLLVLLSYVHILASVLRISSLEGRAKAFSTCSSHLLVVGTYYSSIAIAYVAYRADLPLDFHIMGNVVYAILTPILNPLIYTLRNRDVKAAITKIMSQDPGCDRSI
Summary of the method: as §1

OR2B11 (Homo sapiens) = molecular target: T18, OR2B11 (Homo sapiens) (UniProt Q5JQS5)
T18 sequence (whole entry): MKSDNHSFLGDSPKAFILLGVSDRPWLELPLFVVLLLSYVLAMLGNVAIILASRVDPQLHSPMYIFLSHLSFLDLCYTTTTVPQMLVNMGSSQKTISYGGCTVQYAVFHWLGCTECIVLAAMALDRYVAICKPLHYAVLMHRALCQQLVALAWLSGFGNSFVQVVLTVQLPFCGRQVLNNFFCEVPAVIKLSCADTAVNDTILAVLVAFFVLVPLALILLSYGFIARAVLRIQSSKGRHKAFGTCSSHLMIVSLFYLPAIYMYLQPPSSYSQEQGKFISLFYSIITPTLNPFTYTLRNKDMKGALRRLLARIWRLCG
Summary of the method: as §1

OR2B2 (Homo sapiens) = molecular target: T19, OR2B2 (Homo sapiens) (UniProt Q9GZK3)
T19 sequence (whole entry): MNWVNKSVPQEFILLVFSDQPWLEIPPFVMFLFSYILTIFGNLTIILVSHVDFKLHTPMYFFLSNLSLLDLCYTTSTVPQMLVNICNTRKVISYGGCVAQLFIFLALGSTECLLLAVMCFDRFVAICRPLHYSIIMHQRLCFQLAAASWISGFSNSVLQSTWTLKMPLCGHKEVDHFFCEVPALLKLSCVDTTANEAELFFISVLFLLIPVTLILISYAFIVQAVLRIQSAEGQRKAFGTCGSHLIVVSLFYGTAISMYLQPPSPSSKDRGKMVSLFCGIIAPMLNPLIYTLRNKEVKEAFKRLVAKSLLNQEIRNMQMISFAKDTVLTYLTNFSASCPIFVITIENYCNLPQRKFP
Summary of the method: as §1

OR2AJ1 (Homo sapiens) = molecular target: T20, OR2AJ1 (Homo sapiens) (UniProt Q8NGZ0)
T20 sequence (whole entry): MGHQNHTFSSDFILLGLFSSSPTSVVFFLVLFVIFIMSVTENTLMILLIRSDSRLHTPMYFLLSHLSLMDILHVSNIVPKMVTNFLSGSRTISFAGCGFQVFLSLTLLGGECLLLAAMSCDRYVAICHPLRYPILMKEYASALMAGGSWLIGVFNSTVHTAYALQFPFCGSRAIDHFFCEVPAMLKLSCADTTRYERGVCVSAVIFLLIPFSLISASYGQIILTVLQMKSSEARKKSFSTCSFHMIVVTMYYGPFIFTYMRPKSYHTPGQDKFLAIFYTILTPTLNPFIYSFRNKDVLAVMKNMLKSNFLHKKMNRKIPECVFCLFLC
Summary of the method: as §1

Measured: odorant receptor agonist call

CC(=O)O
inactive: OR2A7 (Homo sapiens)

CCC1OC(=O)C(O)=C1C (stereo unspecified)
not listed: OR2AJ1 (Homo sapiens)
inactive: all other assays above

CCCCCC(=O)C(C)C(C)=O (stereo unspecified)
not listed: OR2A1 T73A R74C S168C | OR2A2 | OR2A5 I126V A202S A255T | OR2A7
inactive: all other assays above
